Measurements as given in ChEMBL document CHEMBL1137990, “Design and synthesis of novel indole beta-diketo acid derivatives as HIV-1 integrase inhibitors” (J Med Chem, 2004).

Columns and labels:
CEM-SS = experiment: Cytotoxic concentration against HIV-1 was evaluated in human T-cell line CEM-SS; type: functional
In short: (§1)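 CEM-SS human T cells at 5 × 10³ cells/well infected with HIV-1 RF (MOI 0.3). Serial compound dilutions added at once; cultured 6 days at 37 °C, 5% CO₂. Viability read by XTT (0.2 mg/mL, 4 h) absorbance at 450 nm. AZT and dextran sulfate run as controls. Toxicity measured on the same plate in uninfected CEM-SS cells.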

[1] = Therapeutic index is the ratio of CC50 to that of EC50; conditions: human; read-out: Therapeutic index
In short: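 CC50/EC50 ratio, both values from the same plate. CEM-SS cells were infected with HIV-1 RF (MOI 0.3) or left uninfected, with serial compound dilutions. Cultures ran 6 days at 37 °C. Viability was read by XTT absorbance at 450 nm.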

[2] = target: T1, Human immunodeficiency virus type 1 integrase (Human immunodeficiency virus 1, UniProt Q7ZJM1); experiment: Inhibitory concentration against HIV-1 integrase mediated strand transfer reaction
T1 sequence (Q7ZJM1 whole entry): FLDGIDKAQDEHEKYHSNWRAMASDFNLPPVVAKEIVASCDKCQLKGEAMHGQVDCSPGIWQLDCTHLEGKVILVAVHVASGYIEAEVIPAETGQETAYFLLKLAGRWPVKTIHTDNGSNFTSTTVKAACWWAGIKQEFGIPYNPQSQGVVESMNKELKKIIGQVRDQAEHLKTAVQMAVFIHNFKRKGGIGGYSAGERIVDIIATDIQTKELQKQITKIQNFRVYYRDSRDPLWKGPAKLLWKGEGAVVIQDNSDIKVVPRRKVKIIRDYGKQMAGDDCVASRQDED
In short: (§2)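 Wild-type IN at 200 nM final, preincubated with inhibitor for 30 min at 30 °C in buffer of 50 mM NaCl, 1 mM HEPES pH 7.5, 50 µM EDTA, 50 µM DTT, 10% glycerol, 7.5 mM MnCl₂, 0.1 mg/mL BSA, 10 mM 2-mercaptoethanol, 10% DMSO, 25 mM MOPS pH 7.2. Then 20 nM 5′-³²P-labeled linear oligonucleotide substrate added, 1 h more; quenched with formamide/EDTA loading dye; products resolved on gel.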

[3] = target: T1, Human immunodeficiency virus type 1 integrase; experiment: Inhibitory concentration against HIV-1 integrase mediated 3' processing reaction; in short: as §2
[4] = target: Human immunodeficiency virus type 1 integrase (Human immunodeficiency virus 1) (UniProt Q7ZJM1); experiment: Selectivity index against HIV-1 integrase
Human immunodeficiency virus type 1 integrase (Human immunodeficiency virus 1), sequence (Q7ZJM1 as listed by the source): as the sequence (Q7ZJM1 whole entry) above

[5] = tested on: Human immunodeficiency virus 1; experiment: Effective concentration required for the inhibition of HIV-1 cytopathic effect; type: functional, organism-based; in short: as §1

IC50 [2] | IC50 [3] | Selectivity index [4] | EC50 [5] | SMILES | CC50 (CEM-SS) | selectivity ratio [1]
65 µM | 85 µM | 1.3 | > 75 µM | CCn1c(C(=O)CC(=O)C(=O)OC)cc2cc3c(cc21)OCO3 | 75 µM | –
6 µM | 50 µM | 8 | > 81 µM | Cn1c(/C(O)=C/C(=O)C(=O)O)cc2ccccc21 | 81 µM | –
45 µM | 100 µM | 2 | > 106 µM | COC(=O)C(=O)CC(=O)c1cc2ccccc2n1C | 106 µM | –
– | – | – | > 60 µM | CCn1c(C(=O)CC(=O)C(=O)OC)cc2ccccc21 | 60 µM | –
3 µM | 45 µM | 15 | 123 µM | CCn1cc(/C(O)=C/C(=O)C(=O)O)c2cc3c(cc21)OCO3 | > 200 µM | > 1.6
5 µM | 55 µM | 11 | > 57 µM | CCn1c(/C(O)=C/C(=O)C(=O)O)cc2cc3c(cc21)OCO3 | 57 µM | –

The next lines start with the molecule.

SMILES | IC50 [2] | IC50 [3] | Selectivity index [4] | EC50 [5] | CC50 (CEM-SS) | selectivity ratio [1]
CCn1cc(/C(O)=C/C(=O)C(=O)O)c2ccccc21 | 3 µM | 93 µM | 31 | 9 µM | 108 µM | 12
CCn1cc(C(=O)CC(=O)C(=O)OC)c2ccccc21 | 26 µM | > 100 µM | > 3.8 | 19 µM | > 200 µM | > 10.5
CCn1c(/C(O)=C/C(=O)C(=O)O)cc2ccccc21 | 1.6 µM | 16 µM | 10 | > 110 µM | 110 µM | –
COC(=O)C(=O)CC(=O)c1cn(C)c2cc3c(cc12)OCO3 | 60 µM | > 100 µM | > 1.6 | > 31 µM | 31 µM | –
Cn1cc(/C(O)=C/C(=O)C(=O)O)c2cc3c(cc21)OCO3 | 3 µM | 100 µM | 33 | > 108 µM | 108 µM | –
COC(=O)C(=O)CC(=O)c1cc2cc3c(cc2n1C)OCO3 | 50 µM | 100 µM | 2 | > 200 µM | > 200 µM | –
O=C(O)C(=O)/C=C(\O)c1cc2cc3c(cc2n1Cc1ccccc1)OCO3 | 2 µM | 35 µM | 17 | > 3.8 µM | 3.8 µM | –
O=C(O)C(=O)/C=C(\O)c1cn(Cc2ccccc2)c2ccccc12 | 1 µM | 12 µM | 12 | – | – | –
COC(=O)C(=O)CC(=O)c1cc2cc3c(cc2n1Cc1ccccc1)OCO3 | 14 µM | 100 µM | 7 | > 1.1 µM | 1.1 µM | –
Cn1cc(/C(O)=C/C(=O)C(=O)O)c2ccccc21 | 2 µM | 100 µM | 50 | 37 µM | > 200 µM | > 5.4
Cn1c(/C(O)=C/C(=O)C(=O)O)cc2cc3c(cc21)OCO3 | 2 µM | 11 µM | 5 | > 200 µM | > 200 µM | –
O=C(O)C(=O)/C=C(\O)c1cc2ccccc2n1Cc1ccccc1 | 1 µM | 20 µM | 20 | – | – | –
